From ChEMBL document CHEMBL1124296, “Molecular basis for bleomycin amplification: conformational and stereoelectronic effects in unfused amplifiers” (J Med Chem, 1988)

Tested on: Calf thymus DNA
Assay: Binding constant to DNA measured spectrophotometrically
Type: nucleic-acid assay
Conditions: Bos taurus
Outline: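 Calf thymus DNA, stripped of residual protein and dialyzed into PIPES 00 buffer (0.01 M PIPES, 0.001 M EDTA, NaOH to pH 7.00, [Na⁺] 0.019 M). DNA-P concentration was read at 260 nm with ε 6600 M⁻¹ cm⁻¹. Equilibrium binding constants were obtained spectrophotometrically by an earlier-reported procedure.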

| SMILES | K |
| --- | --- |
| Cc1cnc(SCCN(C)C)nc1-c1cccs1 | 48000 M⁻¹ |
| Cc1ccnc(-c2cc(COCCN(C)C)ccn2)c1 | 3000 M⁻¹ |
| CN(C)CCSc1nccc(-c2cccs2)n1 | 18700 M⁻¹ |
| CN(C)CCOc1cccc(-c2ccccc2)c1 | 3000 M⁻¹ |
| CN(C)CCSc1nccc(-c2nccs2)n1 | 9250 M⁻¹ |
| CN(C)CCSc1nccc(-c2ccccc2)n1 | 8600 M⁻¹ |
| CN(C)CCOc1nccc(-c2cccs2)n1 | 3400 M⁻¹ |
| CN(C)CCOc1ccc(-c2ccccc2)cc1 | 3000 M⁻¹ |
| Cc1cc(-c2cccs2)nc(SCCN(C)C)n1 | 24800 M⁻¹ |
| CN(C)CCSc1nccc(-c2ccco2)n1 | 3500 M⁻¹ |
| CN(C)CCSc1nccc(-c2cccn2C)n1 | 10100 M⁻¹ |
| CSc1nc(NCCN(C)C)cc(-c2cccs2)n1 | 6800 M⁻¹ |
| CN(C)CCOc1ccccc1-c1ccccc1 | 3000 M⁻¹ |
| CSc1cc(-c2cccs2)nc(NCCN(C)C)n1 | 13700 M⁻¹ |
| CN(C)CCNc1nccc(-c2cccs2)n1 | 4400 M⁻¹ |
| CN(C)CCNc1nccc(-c2nccs2)n1 | 3900 M⁻¹ |
